For test [1], the system named is OC2. The experiment in a line: Activation of phospholipase A2/C in human OC2 cells assessed as increase in intracellular calcium level at 1 uM. Format: cell-based. In a few lines: (§1)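 OC2 cells trypsinized (10^6/mL), recovered 1 h in culture medium, loaded with 2 µM fura-2/AM for 30 min at 25 °C, washed and resuspended in Ca2+-containing buffer pH 7.4 (NaCl 140, KCl 5, MgCl2 1, CaCl2 2, HEPES 5, glucose 5 mM). 0.5 million cells/mL stirred at 25 °C. Ratio of 340/380 nm excitation read at 510 nm emission every 1 s. Calibrated with Triton X-100 and EGTA, Kd 155 nM.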

Test [2] in a line: (§2) Cytotoxicity in human OC2 cells assessed as decrease in cell viability after 24 hrs by crystal violate assay. Format: functional, cell-based. To be noted: OC2, 24 h. The gist of the method: (§3)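 OC2 cells in RPMI with 10% heat-inactivated FCS at 37 °C, 5% CO2. Plated at 1 × 10^4 per well and grown overnight. At about 70% confluence, medium replaced with compound at 0-100 µM from a DMSO stock (final DMSO <0.5%, DMSO as control) for 24 h. Cell number by crystal violet elution, expressed as percent of control. n=5.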

The test system of test [3] is OC2. The test is described as §2. Format: functional, cell-based. In a few lines: as §3
Test [4] has as its system OC2. In words: Activation of phospholipase A2/C in human OC2 cells assessed as increase in intracellular calcium level at 100 uM in presence of protein kinase C activator PMA.
In test [5] the test system is OC2. In words: Activation of phospholipase A2/C in human OC2 cells assessed as increase in intracellular calcium level at 0.1 uM. Format: cell-based. The gist of the method:
as §1

For test [6], the system named is OC2. The experiment in a line: Activation of phospholipase A2/C in human OC2 cells assessed as increase in intracellular calcium level at 100 uM pretreated with phospholipase C inhibitor […] and ATP. Format: cell-based.
The subject of test [7] is OC2. In words: Activation of phospholipase A2/C in human OC2 cells assessed as decrease in intracellular calcium release at 100 uM in presence of Calcium entry blocker La3+. Format: cell-based. In a few lines:
as §1

Test [8] deals with OC2. The experiment in a line: Activation of calcium channel in human OC2 cells assessed as increase in intracellular calcium […] in presence of La3+. Format: cell-based. The gist of the method:
as §1

Test [9] has as its system OC2. In words: Activation of phospholipase A2/C in human OC2 cells assessed as increase in intracellular calcium level at 100 uM. Format: cell-based. In a few lines:
as §1

The subject of test [10] is OC2. The experiment in a line: Activation of phospholipase A2/C in human OC2 cells assessed as increase in intracellular calcium level at 100 uM in presence of thapsigargin. Format: cell-based.
Test [11] has as its system OC2. In words: Activation of phospholipase A2/C in human OC2 cells assessed as increase in intracellular calcium level in presence of phospholipase-A2 inhibitor aristolochc acid. Format: cell-based. The gist of the method:
as §1

In test [12] the test system is OC2. The experiment in a line: Activation of phospholipase A2/C in human OC2 cells assessed as increase in intracellular calcium level at 100 uM in presence of PKA inhibitor H89. Format: cell-based. In a few lines:
as §1

Test [13] has as its system OC2. In words: Activation of phospholipase A2/C in human OC2 cells assessed as increase in intracellular calcium level at 100 uM in presence of PKC inhibitor GF109203X. Format: cell-based. In a few lines: as §1

Molecules are shown by their SMILES. Active and inactive are the calls of the source. The rule behind the calls is not given here.

Turning to `COC(=O)C1=C(C)NC(C)=C(C(=O)OC)C1c1ccccc1[N+](=O)[O-]`, in test [1], the outcome was inactive.
`COC(=O)C1=C(C)NC(C)=C(C(=O)OCCN(C)Cc2ccccc2)C1c1cccc([N+](=O)[O-])c1` (configuration not stated): in [1], the outcome was inactive.
On to `COc1ccc(CCN(C)CCCC(C#N)(c2ccc(OC)c(OC)c2)C(C)C)cc1OC` (configuration not stated), for which the result in [1] was inactive.
With `COc1ccc([C@@H]2Sc3ccccc3N(CCN(C)C)C(=O)[C@@H]2OC(C)=O)cc1`, in test [1], the outcome was inactive.
As to `CCCCC[C@H](O)CC(=O)CCc1ccc(O)c(OC)c1` [GINGEROL], the IC50 in test [2] is 74.2 µM.
Consider `CCCCC/C=C/C(=O)CCc1ccc(O)c(OC)c1` [SHOGAOL], for which the Activity entry is “Dose-dependent effect” in test [3] and 68% in [9]. The concentration for half-maximal inhibition (IC50) in [2] came to 15.6 µM. Moreover, the result in [4], in test [12] and in [13] was Active. Further, the result in [5], in test [6], in test [7], in test [8], in test [10] and in test [11] was inactive.

The record behind these values is ChEMBL document CHEMBL1212891, “Effect of [6]-shogaol on cytosolic Ca2+ levels and proliferation in human oral cancer cells (OC2)” (J Nat Prod, 2010).
